In ChEMBL document CHEMBL4196166 (J Med Chem, 2018):

Legend:
[1] = molecular target: T1, Urokinase-type plasminogen activator (Homo sapiens, UniProt P00749); experiment: Inhibition of human kidney uPA using Z-Gly-Gly-Arg-AMC as substrate measured over 15 mins by fluorescence assay
[2] = molecular target: T2, Epithelial sodium channel subunit alpha (Homo sapiens, UniProt P37088); experiment: Inhibition of S-3969-stimulated recombinant human ENaC alpha subunit expressed in HEK293 cells at 10 uM preincubated for 5 mins followed by S-3969 stimulation by FLIPR assay; assay type: cell-based; conditions: hek293, 10 µM
T2 sequence (P37088 whole entry): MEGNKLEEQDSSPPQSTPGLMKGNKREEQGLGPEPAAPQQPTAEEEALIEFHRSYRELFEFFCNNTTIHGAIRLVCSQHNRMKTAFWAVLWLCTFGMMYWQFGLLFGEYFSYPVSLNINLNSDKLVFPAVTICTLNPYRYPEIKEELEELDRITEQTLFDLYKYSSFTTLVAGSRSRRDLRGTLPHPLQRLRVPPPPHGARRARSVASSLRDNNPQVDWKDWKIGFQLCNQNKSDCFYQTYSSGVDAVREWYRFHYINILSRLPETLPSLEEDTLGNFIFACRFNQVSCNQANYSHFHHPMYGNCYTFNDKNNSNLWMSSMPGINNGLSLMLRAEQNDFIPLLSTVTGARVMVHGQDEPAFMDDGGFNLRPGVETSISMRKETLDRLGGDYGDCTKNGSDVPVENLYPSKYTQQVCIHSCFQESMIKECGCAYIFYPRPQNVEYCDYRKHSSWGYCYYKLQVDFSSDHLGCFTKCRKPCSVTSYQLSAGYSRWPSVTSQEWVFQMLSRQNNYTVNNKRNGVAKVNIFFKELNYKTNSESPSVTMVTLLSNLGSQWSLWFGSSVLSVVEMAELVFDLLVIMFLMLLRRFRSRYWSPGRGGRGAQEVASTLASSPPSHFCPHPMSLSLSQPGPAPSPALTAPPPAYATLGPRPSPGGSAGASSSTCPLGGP
In short: (§1)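 HEK-293 cells transfected with human ENaC α, β and γ cDNA together, plated at 20 000 cells/well, incubated overnight at 37 °C. Loaded with membrane-potential red dye for 30 min at 37 °C. Compound preincubated 5 min in HEPES-buffered salt solution (pH 7.4, 0.3% DMSO), then stimulated with 1 µM S-3969, read on FLIPR. Signal normalized to agonist alone (100%) and agonist plus 30 µM benzamil (0%). n = 4 wells.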

[3] = molecular target: T3, Epithelial sodium channel subunit beta (Homo sapiens, UniProt P51168); experiment: Inhibition of S-3969-stimulated recombinant human ENaC beta subunit expressed in HEK293 cells at 10 uM preincubated for 5 mins followed by S-3969 stimulation by FLIPR assay; assay type: cell-based; conditions: hek293, 10 µM; in short: as §1
T3 sequence (P51168 whole entry): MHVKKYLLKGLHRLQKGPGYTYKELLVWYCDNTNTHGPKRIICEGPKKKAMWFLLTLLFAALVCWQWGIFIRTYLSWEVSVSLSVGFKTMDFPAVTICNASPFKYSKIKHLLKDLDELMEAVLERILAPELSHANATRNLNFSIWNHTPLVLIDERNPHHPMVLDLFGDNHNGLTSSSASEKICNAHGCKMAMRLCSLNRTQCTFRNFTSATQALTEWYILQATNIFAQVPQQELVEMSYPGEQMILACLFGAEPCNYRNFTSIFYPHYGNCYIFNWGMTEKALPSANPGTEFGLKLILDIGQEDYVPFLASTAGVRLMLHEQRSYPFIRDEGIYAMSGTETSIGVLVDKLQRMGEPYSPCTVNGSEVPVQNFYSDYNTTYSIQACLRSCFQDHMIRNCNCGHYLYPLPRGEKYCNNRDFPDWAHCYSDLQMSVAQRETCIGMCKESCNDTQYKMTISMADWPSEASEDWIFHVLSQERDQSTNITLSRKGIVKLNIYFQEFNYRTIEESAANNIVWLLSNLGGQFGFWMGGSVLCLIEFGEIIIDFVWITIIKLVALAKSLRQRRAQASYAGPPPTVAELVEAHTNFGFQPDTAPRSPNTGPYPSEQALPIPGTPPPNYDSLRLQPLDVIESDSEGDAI

[4] = molecular target: T4, Epithelial sodium channel subunit gamma (Homo sapiens, UniProt P51170); experiment: Inhibition of S-3969-stimulated recombinant human ENaC gamma subunit expressed in HEK293 cells at 10 uM preincubated for 5 mins followed by S-3969 stimulation by FLIPR assay; assay type: cell-based; conditions: hek293, 10 µM; in short: as §1
T4 sequence (P51170 whole entry): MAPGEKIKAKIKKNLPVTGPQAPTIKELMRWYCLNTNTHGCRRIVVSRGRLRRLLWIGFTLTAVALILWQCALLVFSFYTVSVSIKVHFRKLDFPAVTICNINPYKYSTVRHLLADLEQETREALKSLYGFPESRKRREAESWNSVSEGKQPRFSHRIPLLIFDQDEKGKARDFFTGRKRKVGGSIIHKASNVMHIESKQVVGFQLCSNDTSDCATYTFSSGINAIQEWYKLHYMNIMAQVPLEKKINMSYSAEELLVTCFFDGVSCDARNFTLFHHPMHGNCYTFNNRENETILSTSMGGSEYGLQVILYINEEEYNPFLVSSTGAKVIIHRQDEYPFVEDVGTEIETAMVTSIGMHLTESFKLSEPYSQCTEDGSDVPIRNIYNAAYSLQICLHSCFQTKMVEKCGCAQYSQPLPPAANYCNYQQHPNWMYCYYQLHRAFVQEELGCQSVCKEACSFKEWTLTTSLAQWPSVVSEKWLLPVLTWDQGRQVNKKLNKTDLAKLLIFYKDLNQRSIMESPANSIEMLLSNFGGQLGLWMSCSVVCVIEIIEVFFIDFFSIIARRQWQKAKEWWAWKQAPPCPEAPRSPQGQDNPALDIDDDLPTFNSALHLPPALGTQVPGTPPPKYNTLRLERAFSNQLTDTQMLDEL

[5] = molecular target: T1, Urokinase-type plasminogen activator; experiment: Inhibition of human kidney uPA using chromogenic H-D-Ile-L-Pro-L-Arg-p-nitoraniline as substrate by fluorescence assay
In short: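 Enzyme was uPA from human kidney cells at 10 nM final. […] Absorbance change at 405 nm gave initial rates. IC50 from a sigmoidal fit of % residual activity vs log concentration.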

[6] = molecular target: Tissue-type plasminogen activator (Homo sapiens, UniProt P00750); experiment: Inhibition of tPA (unknown origin) using chromogenic H-D-Ile-L-Pro-L-Arg-p-nitoraniline as substrate by […]
Tissue-type plasminogen activator, sequence (P00750 whole entry): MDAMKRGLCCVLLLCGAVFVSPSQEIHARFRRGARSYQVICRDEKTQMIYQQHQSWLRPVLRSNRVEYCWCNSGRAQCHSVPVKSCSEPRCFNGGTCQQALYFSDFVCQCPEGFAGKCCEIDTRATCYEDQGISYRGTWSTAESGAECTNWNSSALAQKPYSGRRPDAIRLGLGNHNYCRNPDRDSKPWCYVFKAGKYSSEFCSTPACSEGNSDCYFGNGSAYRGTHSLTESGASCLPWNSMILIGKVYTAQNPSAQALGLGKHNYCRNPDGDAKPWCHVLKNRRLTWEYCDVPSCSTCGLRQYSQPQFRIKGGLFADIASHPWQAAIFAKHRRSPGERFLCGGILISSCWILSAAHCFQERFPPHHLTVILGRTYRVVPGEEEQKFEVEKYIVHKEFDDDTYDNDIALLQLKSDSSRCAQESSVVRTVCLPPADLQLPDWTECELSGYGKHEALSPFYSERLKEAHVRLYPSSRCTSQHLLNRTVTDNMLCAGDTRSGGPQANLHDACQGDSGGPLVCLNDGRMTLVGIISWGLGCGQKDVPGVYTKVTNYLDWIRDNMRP

[7] = molecular target: Plasminogen (Homo sapiens, UniProt P00747); experiment: Inhibition of plasmin (unknown origin) using chromogenic H-D-Ile-L-Pro-L-Arg-p-nitoraniline as substrate by […]
Plasminogen, sequence (P00747 97-580 limits assumed): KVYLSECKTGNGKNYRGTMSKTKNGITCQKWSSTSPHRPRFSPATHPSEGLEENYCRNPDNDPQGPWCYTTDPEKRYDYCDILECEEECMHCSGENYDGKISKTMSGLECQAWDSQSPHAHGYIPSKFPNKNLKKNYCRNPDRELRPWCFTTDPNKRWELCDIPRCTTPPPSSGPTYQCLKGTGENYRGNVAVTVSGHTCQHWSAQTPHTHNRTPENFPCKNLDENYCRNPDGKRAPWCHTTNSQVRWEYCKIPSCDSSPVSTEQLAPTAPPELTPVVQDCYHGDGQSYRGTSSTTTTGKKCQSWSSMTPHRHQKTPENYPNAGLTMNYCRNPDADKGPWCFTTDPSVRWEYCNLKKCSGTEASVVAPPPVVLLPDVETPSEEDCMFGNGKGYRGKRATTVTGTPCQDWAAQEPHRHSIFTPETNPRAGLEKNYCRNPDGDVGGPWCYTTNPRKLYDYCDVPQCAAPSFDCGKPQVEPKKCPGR
Plasminogen, sequence (P00747 581-810 limits assumed): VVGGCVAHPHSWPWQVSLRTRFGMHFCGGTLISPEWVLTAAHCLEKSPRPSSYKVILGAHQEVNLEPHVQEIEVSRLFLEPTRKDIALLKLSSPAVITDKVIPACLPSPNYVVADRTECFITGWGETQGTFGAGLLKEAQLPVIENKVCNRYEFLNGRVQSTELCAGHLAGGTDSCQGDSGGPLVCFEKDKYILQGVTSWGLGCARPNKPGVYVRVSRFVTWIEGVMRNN

[8] = molecular target: Prothrombin (Homo sapiens, UniProt P00734); experiment: Inhibition of thrombin (unknown origin) using chromogenic H-D-Ile-L-Pro-L-Arg-p-nitoraniline as substrate by […]
[9] = molecular target: Plasma kallikrein (Homo sapiens, UniProt P03952); experiment: Inhibition of human plasma kallikrein using chromogenic L-pyroGlu-L-Pro-L-Arg-p-nitroaniline as substrate by fluorescence assay
Plasma kallikrein, sequence (P03952 20-390 limits assumed): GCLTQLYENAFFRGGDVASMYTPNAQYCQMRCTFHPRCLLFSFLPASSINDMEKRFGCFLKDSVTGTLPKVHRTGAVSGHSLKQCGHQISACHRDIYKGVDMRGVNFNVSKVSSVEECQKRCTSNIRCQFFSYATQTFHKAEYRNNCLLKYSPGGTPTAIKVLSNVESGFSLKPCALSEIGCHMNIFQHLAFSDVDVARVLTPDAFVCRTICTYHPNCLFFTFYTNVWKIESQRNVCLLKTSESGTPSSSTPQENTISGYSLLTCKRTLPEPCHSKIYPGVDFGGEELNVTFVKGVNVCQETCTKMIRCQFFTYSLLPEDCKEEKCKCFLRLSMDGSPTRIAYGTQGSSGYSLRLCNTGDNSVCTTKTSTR
Plasma kallikrein, sequence (P03952 391-638 limits assumed): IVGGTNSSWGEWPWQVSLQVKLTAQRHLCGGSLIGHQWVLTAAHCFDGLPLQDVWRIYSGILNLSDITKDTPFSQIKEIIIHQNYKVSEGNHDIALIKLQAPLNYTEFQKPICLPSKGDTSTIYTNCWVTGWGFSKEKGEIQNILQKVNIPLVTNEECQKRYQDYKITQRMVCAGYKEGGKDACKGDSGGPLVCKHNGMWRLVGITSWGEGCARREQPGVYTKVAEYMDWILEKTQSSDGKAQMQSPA

[10] = molecular target: Coagulation factor XI (Homo sapiens, UniProt P03951); experiment: Inhibition of factor 11a (unknown origin) using chromogenic L-pyroGlu-L-Pro-L-Arg-p-nitroaniline as substrate by […]
Coagulation factor XI, sequence (P03951 19-387 limits assumed): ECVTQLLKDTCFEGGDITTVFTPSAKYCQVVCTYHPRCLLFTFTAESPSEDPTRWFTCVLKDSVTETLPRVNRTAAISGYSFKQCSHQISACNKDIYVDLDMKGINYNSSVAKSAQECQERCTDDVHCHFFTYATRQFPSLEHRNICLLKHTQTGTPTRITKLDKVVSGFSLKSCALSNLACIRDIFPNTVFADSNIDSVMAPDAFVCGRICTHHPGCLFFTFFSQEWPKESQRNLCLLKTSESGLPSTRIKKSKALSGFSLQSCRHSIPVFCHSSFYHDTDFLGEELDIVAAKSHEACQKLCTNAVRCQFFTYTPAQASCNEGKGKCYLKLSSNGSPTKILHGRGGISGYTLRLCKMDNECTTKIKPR
Coagulation factor XI, sequence (P03951 388-625 limits assumed): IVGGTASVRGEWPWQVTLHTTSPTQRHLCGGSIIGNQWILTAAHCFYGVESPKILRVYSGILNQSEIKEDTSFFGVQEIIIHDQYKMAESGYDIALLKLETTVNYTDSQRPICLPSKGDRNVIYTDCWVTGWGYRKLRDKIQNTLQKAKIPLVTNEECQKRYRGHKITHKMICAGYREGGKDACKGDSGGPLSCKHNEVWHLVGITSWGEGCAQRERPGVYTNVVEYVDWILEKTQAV

[11] = molecular target: Coagulation factor X (Homo sapiens, UniProt P00742); experiment: Inhibition of factor 10a (unknown origin) using chromogenic H-D-Ile-L-Pro-L-Arg-p-nitoraniline as substrate by fluorescence assay
Coagulation factor X, sequence (P00742 41-179 limits assumed): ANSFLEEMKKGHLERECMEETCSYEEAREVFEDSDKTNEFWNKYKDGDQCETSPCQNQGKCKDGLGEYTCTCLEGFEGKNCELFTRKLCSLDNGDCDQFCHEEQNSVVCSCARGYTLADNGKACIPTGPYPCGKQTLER
Coagulation factor X, sequence (P00742 235-488 limits assumed): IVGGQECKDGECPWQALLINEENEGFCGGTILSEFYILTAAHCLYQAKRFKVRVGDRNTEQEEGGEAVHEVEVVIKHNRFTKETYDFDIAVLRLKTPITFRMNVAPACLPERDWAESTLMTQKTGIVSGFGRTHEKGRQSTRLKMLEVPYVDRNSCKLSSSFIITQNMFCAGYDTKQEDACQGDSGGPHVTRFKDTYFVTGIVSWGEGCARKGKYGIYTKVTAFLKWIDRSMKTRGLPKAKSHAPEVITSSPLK

[12] = molecular target: Vitamin K-dependent protein C (Homo sapiens, UniProt P04070); experiment: Inhibition of activated protein C (unknown origin) using chromogenic L-pyroGlu-L-Pro-L-Arg-p-nitroaniline as substrate by fluorescence assay
Vitamin K-dependent protein C, sequence (P04070 43-197 limits assumed): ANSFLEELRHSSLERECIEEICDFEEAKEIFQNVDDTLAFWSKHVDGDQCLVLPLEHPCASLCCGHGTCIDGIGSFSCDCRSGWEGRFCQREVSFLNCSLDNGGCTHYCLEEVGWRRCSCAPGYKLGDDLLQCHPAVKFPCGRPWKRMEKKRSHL
Vitamin K-dependent protein C, sequence (P04070 212-461 limits assumed): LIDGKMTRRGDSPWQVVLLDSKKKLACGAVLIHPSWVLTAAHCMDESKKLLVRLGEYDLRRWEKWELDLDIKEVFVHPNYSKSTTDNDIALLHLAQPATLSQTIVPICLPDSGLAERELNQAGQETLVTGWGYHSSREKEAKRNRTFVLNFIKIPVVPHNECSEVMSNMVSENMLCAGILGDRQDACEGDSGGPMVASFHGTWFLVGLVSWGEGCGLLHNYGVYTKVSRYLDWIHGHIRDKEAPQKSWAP

[13] = tested on: MDA-MB-231; experiment: Cytotoxicity against human MDA-MB-231 cells assessed as reduction in cell viability after 48 hrs by CellTiter 96 Aqueous One solution cell proliferation assay; assay type: functional, cell-based; conditions: MDA-MB-231, 48 h
In short: (§2)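 Cells grown in DMEM high glucose with 10% heat-inactivated FCS, seeded at 5000/well and left 18 h. Compounds added at 1 nM–100 µM final (0.2% vehicle), n = 4 wells per concentration, with colour blanks. After 48 h, MTS reagent added for 2 h and A490 read. IC50 from a variable-slope sigmoidal fit.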

[14] = tested on: HepG2; experiment: Cytotoxicity against human HepG2 cells assessed as reduction in cell viability after 48 hrs by CellTiter 96 Aqueous One solution cell proliferation assay; assay type: functional, cell-based; conditions: HepG2, 48 h; in short: as §2
[15] = tested on: HEK293; experiment: Cytotoxicity against HEK293 cells assessed as reduction in cell viability after 48 hrs by CellTiter 96 Aqueous One solution cell proliferation assay; assay type: cell-based; conditions: Homo sapiens, HEK293, 48 h; in short: as §2
[16] = tested on: HT-1080; experiment: Cytotoxicity against human HT1080 cells assessed as reduction in cell viability after 48 hrs by CellTiter 96 Aqueous One solution cell proliferation assay; assay type: functional, cell-based; conditions: HT-1080, 48 h; in short: as §2

**Q.** Which Ki [1] does the source give for `CSc1ccc(-c2nc(C(=O)NC(=N)N)c(N)nc2N2CCCCCC2)cc1` here?
**A.** 16.4 µM

**Q.** How did the Ki [1] turn out when `COc1cc(OC)cc(-c2nc(C(=O)NC(=N)N)c(N)nc2N2CCCCCC2)c1` was run?
**A.** 1.32 µM

**Q.** How did the Ki [1] turn out when `N=C(N)NC(=O)c1nc(-c2cccnc2F)c(N2CCCCCC2)nc1N` was run?
**A.** 1.78 µM

**Q.** With `Cn1cc(-c2nc(C(=O)NC(=N)N)c(N)nc2N2CCCCCC2)cn1` as the compound, how does the Ki [1] read?
**A.** 0.508 µM

**Q.** With `N=C(N)NC(=O)c1nc(-c2cccs2)c(N2CCCCCC2)nc1N` as the compound, how does the Ki [1] read?
**A.** 2.42 µM

**Q.** How did the Ki [1] turn out when `N=C(N)NC(=O)c1nc(-c2ccc(C(F)(F)F)cc2)c(N2CCCCCC2)nc1N` was run?
**A.** 4.26 µM

**Q.** And the “inhibition (INH)” value [2]?
**A.** Not Active

**Q.** What about the “inhibition (INH)” value [3] of the same compound?
**A.** Not Active

**Q.** And the “inhibition (INH)” value [4]?
**A.** Not Active

**Q.** Which results are given for `N=C(N)NC(=O)c1nc(-c2cc3c(F)cccc3o2)c(N2CCCCCC2)nc1N`?
**A.** Ki [1]: 0.088 µM; IC50 [5]: 0.43 µM; IC50 [6]: > 20 µM; IC50 [7]: > 20 µM; IC50 [8]: > 20 µM; IC50 [9]: 16.7 µM; IC50 [10]: 23.3 µM; IC50 [11]: > 50 µM; IC50 [12]: > 50 µM; IC50 [13]: 3.2 µM; IC50 [14]: 68.4 µM; IC50 [15]: 12 µM; IC50 [16]: 2.1 µM

**Q.** For `N=C(N)NC(=O)c1nc(-c2cc3ccccc3s2)c(N2CCCCCC2)nc1N`, which Ki [1] is on record?
**A.** 3.31 µM

**Q.** With `N=C(N)NC(=O)c1nc(-c2cncc3ccccc23)c(N2CCCCCC2)nc1N` as the compound, how does the Ki [1] read?
**A.** 3.54 µM

**Q.** `COc1ccc(-c2nc(C(=O)NC(=N)N)c(N)nc2N2CCCCCC2)c(OC)c1` was tested. Which Ki [1] did it give?
**A.** 2.2 µM

**Q.** How did the Ki [1] turn out when `N=C(N)NC(=O)c1nc(-c2ccccc2)c(N2CCCCCC2)nc1N` was run?
**A.** 5.02 µM

**Q.** With `N=C(N)NC(=O)c1nc(-c2ccco2)c(N2CCCCCC2)nc1N` as the compound, how does the Ki [1] read?
**A.** 0.156 µM

**Q.** Which Ki [1] does the source give for `COc1ccc(-c2nc(C(=O)NC(=N)N)c(N)nc2N2CCCCCC2)c(OC)n1` here?
**A.** 0.884 µM
